Sampled rows, rich in hits. Any-hit rate of the full collection: about 5.7%.
T cruzi inh = inhibitors of intracellular T. cruzi growth, primary screen, luminescence, NIH3T3 host cells | hit rate 1.4% among 300,000 | inhibition, % (test concentration not listed) | T. cruzi beta-gal in NIH3T3, 90 h;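 active means mean inhibition across valid replicates above about 55%, limit read from the data; inconclusive means mean below that limit but half or more replicates reach it; inactive means mean below it, under half of replicates reach it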;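 further: signal also drops with host cell toxicity which is not excluded here; 0% = plate median of DMSO wells and 100% = zero luminescence signal; higher percent means less beta-gal luminescence so fewer parasites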
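Read-out: Parasite load inhibition, % | Test system: Mouse NIH/3T3 fibroblasts infected with β-gal-expressing T. cruzi Tulahuen C4 | Amount: 5,000 cells/well | Medium: DMEM, 2% fetal bovine serum | Signal: GalScreen β-gal luminescence, detergent lysis, 60 min | Timing: 3 h attach, ≥90 h co-culture | Also added: Tulahuen C4 trypomastigotes, 5000/well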
Beta cell apopt = inhibitors of cytokine-induced beta cell apoptosis, primary screen, luminescence; INS-1E cytokine-induced death, ATP luminescence, 48 h; percent of positive-control rescue, neutral wells zero; hit rate 0.8% among 300,000; AID 435005, 2010; protection from apoptosis, % (concentration not given with the values);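 active means Every replicate reaches about 75%, or at least half do and their mean reaches it too, limit read from the data; inconclusive means At least half of replicates reach the limit but their mean does not; inactive means Under half of replicates reach the limit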;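 further: 0% = cytokine-treated negative control wells and 100% = positive control rescue; higher means more ATP so stronger rescue from cytokine killing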
CSC inhib = cancer stem cell viability inhibitors, primary screen, luminescence; cancer stem cell-like cells viability; inhibition, % at 7.5 µM; hit rate 1.1% among 300,000; in the data active means inhibition above about 75%; inconclusive means no clear call, values can overlap the other calls; tested in HMLE shEcad cells
Mdm2 MdmX PPI = inhibitors of human Mdm2-MdmX association, primary screen, cell-based, luminescence, split luciferase, SaOS-2, uHTS; Protein Mdm4 (Homo sapiens) + E3 ubiquitin-protein ligase Mdm2 (Homo sapiens), …; SaOS-2 split-luciferase Mdm2/MdmX complementation; inhibition, % at 8 µM; hit rate 3% among 330,000; AID 485346, 2010;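 active means inhibition of at least 50% at 8 µM in the primary screen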
Target sequence (O15151 whole entry, looked up): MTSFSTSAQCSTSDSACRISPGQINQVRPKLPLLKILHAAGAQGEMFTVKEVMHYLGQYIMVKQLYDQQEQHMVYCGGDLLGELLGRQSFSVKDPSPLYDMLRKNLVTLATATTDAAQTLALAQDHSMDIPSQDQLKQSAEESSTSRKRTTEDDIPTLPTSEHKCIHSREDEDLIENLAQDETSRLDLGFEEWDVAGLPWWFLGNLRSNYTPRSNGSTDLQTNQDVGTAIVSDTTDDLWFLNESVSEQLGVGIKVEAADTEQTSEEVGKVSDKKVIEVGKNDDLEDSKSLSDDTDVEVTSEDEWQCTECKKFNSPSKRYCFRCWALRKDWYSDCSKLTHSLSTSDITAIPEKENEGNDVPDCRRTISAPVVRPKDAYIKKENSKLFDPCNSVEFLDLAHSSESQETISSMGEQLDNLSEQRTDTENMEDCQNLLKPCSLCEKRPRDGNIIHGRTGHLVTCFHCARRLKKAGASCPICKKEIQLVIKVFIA
Target sequence (Q00987 whole entry, looked up): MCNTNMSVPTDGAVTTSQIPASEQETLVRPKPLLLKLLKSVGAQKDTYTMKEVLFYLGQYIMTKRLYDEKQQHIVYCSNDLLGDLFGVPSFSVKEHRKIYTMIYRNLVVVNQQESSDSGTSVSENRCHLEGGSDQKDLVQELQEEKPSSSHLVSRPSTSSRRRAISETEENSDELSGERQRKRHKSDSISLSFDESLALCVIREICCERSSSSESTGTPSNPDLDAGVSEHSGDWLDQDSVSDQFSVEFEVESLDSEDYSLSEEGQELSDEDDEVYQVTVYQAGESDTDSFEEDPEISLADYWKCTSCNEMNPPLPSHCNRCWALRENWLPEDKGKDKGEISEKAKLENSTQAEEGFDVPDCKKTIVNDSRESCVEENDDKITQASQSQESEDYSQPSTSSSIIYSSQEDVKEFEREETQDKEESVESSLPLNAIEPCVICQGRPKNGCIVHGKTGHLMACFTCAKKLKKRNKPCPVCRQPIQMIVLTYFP
Calb FLC = C. albicans growth inhibition with fluconazole, primary screen, CaCi-2 strain, Alamar Blue fluorescence; C. albicans CaCi-2 + fluconazole, 48 h; growth inhibition, % (no concentration beside the values); hit rate 0.57% among 300,000;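 active means growth inhibition above about 58% in most replicates, limit read from the data, passing the limit was not always enough; inconclusive means exactly half the replicates above a set limit; inactive means most replicates below a set limit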;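 further: all wells also contain fluconazole at 8 µg/ml as a sub-toxic cotreatment; 0% = median of DMSO wells and 100% = median of geldanamycin control wells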
SKKanGAS inh = S. pyogenes SKKanGAS growth inhibitors in kanamycin, primary screen, streptokinase expression inhibitor project, SKKanGAS strain, BacTiter-Glo luminescence. 6 h. inhibition, % at 7.5 µM. hit rate 1.3% among 300,000. AID 1662, 2009;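 active means mean replicate score, as percent of positive control median, at least 50; inconclusive means mean below 50 but one replicate at or above 50; inactive means mean and every replicate below 50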;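 further: strain carries kanamycin resistance gene driven by streptokinase promoter and grows in 40 µg/ml kanamycin; loss of luminescence reflects streptokinase promoter inhibition or plain growth inhibition; 0% = median of DMSO wells and 100% = positive control at its reference dose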
* = called active by the depositor; ? = inconclusive; · = no result given.

SMILES	T cruzi inh	Beta cell apopt	CSC inhib	Mdm2 MdmX PPI	Calb FLC	SKKanGAS inh
CCOC(=O)c1c(NC(=O)/C=C/c2ccc3c(c2)OCO3)sc(C)c1CC	-15.5	2.2	122.5*	-7.1	-6.3	-1.9
Cc1nc(N2CCCCC2)c2c(C)c(C(=O)Nc3ccccc3C(F)(F)F)sc2n1	48.8	-1.7	77.1*	12.2	5.9	9.1
CCOc1ccccc1NC(=O)c1nnn(CC(=O)Nc2cc(C)cc(C)c2)c1N	-0.2	0.2	-11.1	32.1	1.9	5.4
COc1cc(/C=C2\C(=O)NN(c3ccccc3)C2=O)cc([N+](=O)[O-])c1O	-20.2	-5.2	6.1	10.1	108.6*	3.3
Cc1nn(-c2ccccc2)c(C)c1/C=N/NC(=O)c1ccccc1O	-10.4	5.9	-1.9	7.2	-6.0	-2.3
CC(C)(C)c1ccc(C(=O)NNC(=S)NC(=O)c2cccnc2)cc1	28.7	61.7	24.5	33.7	6.7	100.0*
CC1CCN(c2ccc3c(c2)S(=O)(=O)c2cccc(C(=O)NC4CC4)c2C3=O)CC1	·	-1.4	3.9	10.2	·	·
COc1cc(/C=N\Nc2nc3ccccc3[nH]2)cc(OC)c1OC	35.1	12.5	6.0	-9.0	-0.1	93.6*
Cc1ccc(Sc2cc(C(=O)NCCCN(C)C)c3ccccc3n2)cc1	56.0*	-1.9	3.4	11.1	-16.0	3.5
Cc1onc(-c2c(Cl)cccc2Cl)c1C(=O)Nc1nccs1	-22.0	3.8	1.8	18.7	14.3	-7.1
Cc1ccc(NS(=O)(=O)c2ccc3c(c2)n(C)c(=O)n3C)c(C)c1	-16.1	-7.2	-4.9	-14.3	2.6	-0.7
O=C(Nc1ccccc1)Nc1ccc(Nc2ccccc2)cc1	24.4	-1.8	26.2	-34.9	-10.8	-9.5
COc1ccc(NS(=O)(=O)c2cccc(C(=O)NNC(=O)c3cncc(Br)c3)c2)cc1	-9.2	4.7	-9.1	5.0	2.6	3.2
O=C(NNC(=S)Nc1ccc(Cl)cc1)c1ccccc1OC(F)F	-23.0	12.4	32.7	25.1	102.4*	-11.4
O=C(Nc1ccc(-c2noc(-c3cccs3)n2)cc1)c1cccnc1	21.5	98.8*	15.7	-72.7	57.4	0.7
CCOC(=O)c1[nH]cnc1N=Nc1c(O)ccc2ccccc12	17.2	97.0*	72.3	·	2.5	27.4
Cc1cccc(NC(=O)CSc2nnc(-c3cc(C)n(-c4ccccc4)c3C)o2)c1C	6.2	-4.6	45.2	21.7	9.3	23.8
CC(=O)Nc1ccc(NC(=O)CSc2ccccn2)cc1	-28.5	1.8	-26.2	12.9	-6.0	1.5
CC(C)[C@@H]1CC[C@@H](C)c2c(-c3ccccc3)n[nH]c21	41.9	-0.7	100.7*	-1.1	27.5	88.1*
COc1ccc(/C=C2\SC(=S)N(CCC(=O)NCCCn3ccnc3)C2=O)cc1	-7.3	-13.5	28.0	16.0	-1.0	-1.6
Clc1ccc(C[n+]2cc(-c3ccccc3)n3c2CCCCC3)c(Cl)c1	55.1*	47.7	0.9	37.3	?	15.4
CCn1c(SCC(=O)NC2CCCC2)nnc1-c1ccccn1	-7.5	4.3	-11.7	8.0	·	-5.8
CCc1ccc(N(CC(=O)N2CCCCCC2)S(C)(=O)=O)cc1	-9.3	2.9	-6.9	17.0	2.4	-6.7
CC1CCN(c2nc3ccccc3nc2C(C#N)C(=O)NC2CCCCC2)CC1 (stereo not given)	4.9	-8.8	-2.5	9.4	0.0	67.6*
CCn1cnc2cc(NCc3ccc(OC)cc3)ccc21	12.2	-3.1	-3.2	-21.3	-18.1	-2.3
SMILES	T cruzi inh	Beta cell apopt	CSC inhib	Mdm2 MdmX PPI	Calb FLC	SKKanGAS inh
CCOC(=O)c1sc(NC(=O)C2CC(=O)N(c3ccc(OCC)cc3)C2)nc1C (stereo not given)	5.7	-4.7	3.3	1.9	6.2	7.4
CCc1nc(SCC(=O)Nc2ccc(F)cc2)c2c(=O)n(C)c(=O)n(C)c2n1	-5.1	·	-6.6	2.7	-2.4	45.6
CC1(C)Cc2ccccc2C(CSc2ccccc2C(=O)O)=N1	19.9	-2.7	76.0*	22.3	-29.4	1.9
COc1ccc(-c2csc(NC(=S)NC(=O)c3cccs3)n2)cc1OC	25.5	·	·	40.8	-2.8	?
CCCCOCCCNc1ncnc2c1[nH]c1ccccc12	24.0	113.5*	25.6	25.2	-31.6	0.8
N=c1c2c(n(Cc3ccc(Cl)cc3)c3c1CCC3)CCC2	79.4*	52.3	·	45.0	-9.6	9.4
COc1cccc(/C=N/NC(=O)c2ccc([N+](=O)[O-])cc2Cl)c1O	-10.2	88.4*	-2.9	45.3	34.5	13.4
Cc1ccc(NC(=O)C2CCN(c3cnccn3)CC2)cc1C	64.0*	-0.9	6.4	2.7	4.7	-5.5
Cc1ccc(-c2nnc(N3CCC(C)CC3)c3ccccc23)cc1C	53.0	10.3	96.4*	45.0	3.6	37.4
COc1ccc(OCC(O)CNS(=O)(=O)c2cccs2)cc1 (stereo not given)	-2.5	-3.1	-6.0	3.9	-7.2	-0.3
COc1ccc(C)cc1NC(=O)CN1CCN(S(=O)(=O)c2ccc(C(C)C)cc2)CC1	61.6*	·	0.3	-0.2	-1.2	24.6
O=C(NCCCN1CCCC1=O)C(=O)NCC1OCCCN1S(=O)(=O)c1cc(F)ccc1F (stereo not given)	-3.0	-13.1	-5.9	11.2	-3.8	2.6
O=C1[C@H]2C(c3ccccc3)=NN(c3ccccc3)[C@H]2C(=O)N1c1ccccc1	-14.7	2.7	-12.5	9.2	12.6	88.7*
CC(C)(CNC(=O)CNC(=O)c1ccc(Cl)cc1Cl)N1CCOCC1	·	·	·	16.7	·	·
Cc1cnc(C(=O)OCC(=O)NC(C)c2ccccc2)cn1 (stereo not given)	·	-3.8	-14.9	3.5	·	·
CC(C)(C)c1ccc(CSc2nc(N)cc(=O)[nH]2)cc1	-10.8	21.6	-32.0	7.3	-4.9	1.3
COc1ccc(/C=C2\SC(=N)N(c3nccs3)C2=O)cc1OC	57.8*	58.4	77.4*	17.5	3.4	89.0*
COc1cnc(-c2ccccn2)nc1Sc1ccccc1	65.2*	49.8	16.8	41.9	18.1	90.5*
COc1ccc(C(=O)COC(=O)c2cnc(C)cn2)c(OC)c1	1.5	-0.2	-0.7	7.6	-8.0	0.4
O=C(Nc1ccncc1)c1cc(-c2ccccn2)nc2ccccc12	1.5	1.4	-4.7	9.5	-3.4	-7.5
COc1cc([N+](=O)[O-])cc(/C=N/NC(=O)c2cc(-c3ccccc3)nc3ccccc23)c1O	10.7	79.0*	56.2	35.4	88.5*	95.0*
CC1=C(C(N)=O)C(c2ccc(C)o2)C(C(N)=O)=C(C)N1	-4.5	-1.1	3.4	-15.7	70.8*	-4.3
